Screens (PubChem BioAssay)
This is a sample that favours compounds with a hit; in the whole collection about 12% have one here.
RAM inhibit – inhibitors of the yeast RAM network, primary screen, dse1pr::URA3 reporter, 5-FOA selection; inhibition, % at 50 µM; S. cerevisiae dse1pr::URA3 reporter, 5-FOA growth OD615, 2 d; analog-sensitive cbk1-as2 kinase mutant strain; hit rate 1.8% among 190,000;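 active means inhibition above a set limit, 3 SD over mean compound inhibition, cut at about 8.4% in these data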;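 further: 0% = DMSO-only wells with no growth and 100% = 10 µM 1-NA-PP1 full growth; inhibition rescues growth on 5-FOA so higher OD means more RAM inhibition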
ABCG2 block – ABCG2 efflux pump inhibitors, primary screen, multiplex with ABCB1, IgMXP3 cells, flow cytometry | AID 1325, 2008 | JC-1 efflux | inhibition, % at 6.6 µM | hit rate 0.1% among 190,000;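 active means inhibition above 80%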;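 further: 0% = DMSO and 100% = nicardipine control wells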
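Measure – % inhibition of efflux relative to nicardipine and DMSO · Test system – ABCG2 IgMXP3 and barcoded ABCB1 CCRF-Adr cell mix · Control set – nicardipine as high control, DMSO as low control · Compound – one concentration, 6.6 µM final · Signal – flow cytometry of retained JC-1 fluorescence · Timing – 10 min exposure at 25 °C with rotation, no wash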
Lmaj promast – Leishmania major promastigote growth inhibition, primary screen | Leishmania major promastigotes, resazurin fluorescence viability | inhibition, % at 10 µM | hit rate 9% among 200,000 | AID 1063, 2008; in the data active means inhibition above about 50%;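 further: promastigotes grown with compound for 44 hours at 28 °C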
WT yeast gro inh – growth inhibition of WT strain, primary screen, mitochondrial fusion inhibitor project, WT and mutant strains, chemical genetic; mitochondrial fusion phenotypic screen; inhibition, % at 10 µM; hit rate 2.1% among 190,000; AID 1362, 2008; in the data active means inhibition above about 58%; tested in S. cerevisiae
ABCB1 inh – ABCB1 efflux pump inhibitors, primary screen, cell-based, multiplex, flow cytometry, ABCG2 counter-screen; CCRF-Adr cells, JC-1 efflux; inhibition, % at 6.6 µM; hit rate 0.067% among 190,000; AID 1326, 2008; in the data active means inhibition above about 40%;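 further: 0% = vehicle and 100% = reference inhibitor; higher value means more JC-1 retained so stronger ABCB1 efflux block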
The depositor's hits bear a star; / = no result given.

SMILES	RAM inhibit	ABCG2 block	Lmaj promast	WT yeast gro inh	ABCB1 inh
CSc1ccc(/C=N/n2c(Cc3ccc(Br)cc3)n[nH]c2=S)cc1	10.0*	-2.0	-1.8	71.2*	-1.0
Cc1onc(-c2ccccc2)c1C(=O)N/N=C/c1ccc([N+](=O)[O-])s1	-0.8	10.9	100.3*	7.3	1.8
O=C(COC(=O)CCc1ccccc1)Nc1ncc(Cl)cc1Cl	-0.1	4.1	-6.3	0.4	0.9
O=C(c1cccnc1)C1CCCN(Cc2nc(Cc3ccccc3)no2)C1 (stereo not drawn)	0.4	-0.7	16.4	5.8	0.5
O=C(Cn1nc(Cc2cccnc2)c2ccccc2c1=O)N1CCN(C(=O)c2ccco2)CC1	-0.3	0.8	73.3*	6.3	0.1
CCOC(=O)c1c(NC(=O)COc2cccc3c2CCN(Cc2ccc(F)cc2)C3=O)sc2c1CCC2	4.4	15.5	0.9	14.5	3.4
C=CCNc1oc(COc2ccc(C)cc2)nc1C#N	1.2	1.8	3.9	9.0	0.3
CN1C2C=C3C(C#N)=C(N)C(C#N)(C#N)C(c4ccc(Br)cc4)C3C1CC2 (stereo not drawn)	0.2	0.3	97.8*	-17.7	0.3
CCOC(=O)c1c(NC(=O)C(F)(OC)C(F)(F)F)sc(C(=O)N2CCCCC2)c1C (stereo not drawn)	2.0	6.1	20.4	1.0	2.1
CCc1ccccc1OCC(=O)Nc1nc(-c2cccnc2)cs1	-1.0	3.0	80.9*	57.4	0.7
COc1ccc(CCN(C(=O)C(F)(F)F)C(C(=O)NC2CCCCC2)c2ccc(C)s2)cc1OC (stereo not drawn)	2.8	2.7	45.5	16.2	2.1
Cc1nn(-c2cc(N3CCCCC3)ccc2N)c(=O)c2ccccc12	-1.4	0.4	-4.4	1.5	0.1
O=C(NC1=NCCS1)C12CC3CC(CC(C3)C1)C2	-0.5	3.6	4.6	13.4	0.1
Cc1ccc(OCC(O)CN2CCN(CC(O)COC(C)C)CC2)c(C(C)(C)C)c1 (stereo not drawn)	-0.4	8.4	77.2*	22.5	1.3
O=S(=O)(/N=C(/c1ccc(F)cc1)N1CCCCC1)c1ccc(Cl)cc1	-0.1	1.9	-2.3	-3.1	1.4
O=C(NC1=C(NC2CCS(=O)(=O)C2)C(=O)c2ccccc2C1=O)c1ccccc1 (stereo not drawn)	0.1	9.8	99.4*	3.7	0.3
O=[N+]([O-])c1ccc(N(c2ccccc2)c2ccccc2)cc1	10.0*	1.2	2.8	-2.3	0.6
O=S(=O)(Nc1ccncc1Cl)c1ccc2ccccc2c1	4.2	2.4	2.9	6.2	-2.4
O=C(O)C1=C[C@@H](c2ccc3c(c2)OCO3)C[C@@H](OCc2ccc(CO)cc2)O1	2.0	2.1	-4.6	-6.1	0.6
CCc1ccccc1NC(=O)NC1CC2CCC(C1)N2Cc1cccs1 (stereo not drawn)	-0.3	2.3	76.0*	7.3	0.8
O=C(Cn1cnc([N+](=O)[O-])n1)N/N=C/c1ccccc1O	0.0	-1.5	99.6*	43.5	-0.3
Cc1nnc(N/N=C/c2ccc(-c3ccccc3F)o2)n1N	2.1	5.1	48.1	-1.7	0.8
COc1ccccc1NC(=O)Cn1nnc(C(=O)NCCc2ccccc2)c1N	-0.1	22.4	6.5	6.9	1.4
CCOc1ccc(CCNC(=O)CN2C(=O)NC(CCSC)C2=O)cc1OCC (stereo not drawn)	-0.2	2.8	-1.9	-12.1	0.8
COc1ccc(-c2cc(=O)[nH][nH]2)cc1	-0.8	0.8	75.7*	-5.0	-0.1
SMILES	RAM inhibit	ABCG2 block	Lmaj promast	WT yeast gro inh	ABCB1 inh
COc1cc2c(cc1NC(=S)Nc1cccc3ccccc13)oc1ccccc12	4.2	3.2	8.4	69.0*	0.3
CCCc1[nH]nc2c1C(c1cn[nH]c1-c1ccc(F)cc1)C(C#N)=C(N)O2 (stereo not drawn)	1.5	17.9	73.1*	11.8	0.4
CC(NC(=O)CCc1nnc(CCCc2ccccc2)o1)c1ccccc1 (stereo not drawn)	1.2	1.9	76.3*	-0.7	0.7
Clc1cccc(Cl)c1COn1nnc2ccccc21	2.2	6.9	-1.9	4.9	0.8
CCN(Cc1cnn(C)c1)Cc1nc(C(c2ccccc2)c2ccccc2)no1	-1.6	3.7	5.9	70.7	2.0
Fc1cccc(F)c1-n1c(CN2CCCCC2)csc1=S	1.9	5.3	55.5*	20.6	0.8
CCOc1cc(CNCCc2ccc(S(N)(=O)=O)cc2)ccc1OCc1ccc(Cl)cc1	-1.1	1.2	100.5*	8.1	0.3
COc1ccc(-n2c(=O)[nH]cc(C(=O)Nc3ccc(NC(C)=O)cc3)c2=O)cc1	/	/	-7.6	/	/
O=C(O)CCC(=O)Nc1ccc(/C=C/C(=O)C2CC2)cc1	-0.3	2.0	-4.3	1.5	0.6
CC(C)C(=O)NNC(=O)CSc1nc(C2CCCCC2)nc2ccccc12	2.2	4.4	4.9	1.0	0.8
O=C(c1ccccc1)c1ccc(OCCCN2CCCC2)cc1	1.2	-2.6	99.0*	-4.1	0.1
CC(NC(=O)COC(=O)CCc1ccccc1)c1ccccc1 (stereo not drawn)	1.0	8.3	42.5	-2.2	1.2
O=C(/C=C/c1ccc(Br)cc1)c1ccc(NC2=NCCCS2)cc1	-0.1	7.2	100.3*	81.2	3.6
O=C1c2ccccc2-c2n[nH]c(=O)c3ccc(N4CCCCC4)c1c23	1.0	6.2	23.2	62.8*	2.0
O=S(=O)(c1ccc2ccccc2c1)N1CCN(C2CCN(Cc3ccccc3)CC2)CC1	-0.4	1.4	97.2*	22.2	0.7
CCN(CC)P(=O)(Nc1ccc(C)cc1Br)c1ccc(N(C)C)cc1NC(=O)c1ccco1 (stereo not drawn)	2.1	-0.5	64.9*	60.2*	2.9
CN(C)CCNC=C(C(=O)Nc1ccc(Cl)cc1Cl)C(=O)Nc1ccc(Cl)cc1Cl	9.0*	5.2	13.0	97.5*	1.3
COc1cnc(-c2ccccc2)nc1Oc1ccccc1C	5.7	3.6	7.1	4.9	0.4
Cc1cccc(C)c1Oc1nc(-c2ccccc2)ncc1S(=O)(=O)c1ccccc1	1.5	1.9	53.9*	42.7	0.4
CCOC(=O)C1(Cc2ccc(Cl)cc2)CCN(C(=O)c2ccoc2)CC1	-0.6	-0.8	53.1*	13.9	1.0
Clc1ccc(-c2nc(C3CCCCC3)no2)cc1	1.0	-0.1	-10.6	11.9	-0.2
CCCC(=O)c1ccc(N2CCC(C)CC2)c(F)c1	0.1	1.0	-2.4	-0.6	0.3
N#Cc1ccc(CSc2nnc(COc3ccccc3)n2-c2ccccc2)cc1	4.3	5.2	11.9	-12.0	1.3
Cc1ccc2nc(N/N=C/c3ccccc3C#N)nc(-c3ccccc3)c2c1	2.5	1.6	61.7*	14.5	0.8
COc1cc(C(=O)Nc2nc(-c3ccc(F)cc3)cs2)ccc1OCC(=O)N1CCOCC1	-0.3	3.6	96.1*	6.4	/
Cc1ccc(C(=C2C3C=CC2C2C(=O)NC(=O)C32)c2ccc(C)cc2)cc1 (stereo not drawn)	6.0	1.8	11.7	82.8*	0.5
O=C(Nc1cc2cc([N+](=O)[O-])ccc2oc1=O)c1cccs1	1.4	1.7	-3.6	-12.7	0.1
